Results from ChEMBL document CHEMBL4396917, “Synthesis and biological evaluation of novel benzylidene-succinimide derivatives as noncytotoxic antiangiogenic inhibitors with anticolorectal cancer activity in vivo” (Eur J Med Chem, 2019).
Calls of active or inactive are those of the source. The rule behind the calls is not given here.

Tests used:
NCM460 = assay: Cytotoxicity against human NCM460 cells assessed as reduction in cell growth after 72 hrs by MTT assay; assay type: cell-based; conditions: NCM460, 72 h
SW480 = assay: Cytotoxicity against human SW480 cells assessed as reduction in cell growth after 72 hrs by MTT assay; assay type: cell-based; conditions: SW480, 72 h
Mus musculus = assay: Antiangiogenic activity in Matrigel plug angiogenic Balb/c mouse model assessed as impaired vascularization by measuring loss of red colour in VEGF-supplemented matrigel at 20 to 60 mg/kg, sc measured after 15 days; assay type: functional, organism-based
Method in brief: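 Balb/c nude mice (6–8 weeks), three groups, injected subcutaneously with 400 μL Matrigel alone or with VEGF (250 ng/mL) and/or compound; after 15 days plugs removed, weighed and photographed.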

HCT-116 = assay: Cytotoxicity against human HCT116 cells assessed as reduction in cell growth after 72 hrs by MTT assay; assay type: cell-based; conditions: HCT-116, 72 h
Chorioallantoic membrane [1] = assay: Antiangiogenic activity in Leghorn chicken fertilized egg chorioallantoic membrane at 10 nM/egg measured after 48 hrs by CAM assay; assay type: functional, tissue-based; conditions: Gallus gallus
Method in brief: (§1)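 Fertile Leghorn eggs incubated at 37.8°C, 40% humidity; window opened on day 7; compound, sunitinib or 0.9% NaCl mixed with DMSO applied on filter paper onto CAM; 48 h incubation, methanol fixation, photography; nascent vessels counted.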

HUVEC [2] = assay: Antiangiogenic activity against VEGF-induced HUVEC assessed as inhibition of cell proliferation preincubated for 30 mins followed by VEGF addition measured after 24 hrs by MTT assay; assay type: functional, cell-based; conditions: Homo sapiens
Method in brief: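 HUVECs seeded 24 h, starved 16 h in M200 with 2% FBS, pretreated 30 min with compound at 0.1, 1, 10, 20 or 40 μM, then stimulated with VEGF (25 ng/mL) for 24 h; viability read by MTT; IC50 determined.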

HUVEC [3] = assay: Antiangiogenic activity against HUVEC assessed as inhibition of cell proliferation measured […] by MTT assay; assay type: functional, cell-based; conditions: Homo sapiens, 0.5 h
Chorioallantoic membrane [4] = assay: Antiangiogenic activity in Leghorn chicken fertilized egg chorioallantoic membrane measured after 48 hrs by CAM assay; assay type: functional, tissue-based; conditions: Gallus gallus; method in brief: as §1

Compound | IC50 (NCM460) | IC50 (SW480) | Activity (Mus musculus) | IC50 (HCT-116) | Activity (Chorioallantoic membrane [1]) | IC50 (HUVEC [2]) | IC50 (HUVEC [3]) | Activity (Chorioallantoic membrane [4])
COc1ccc(NC(=O)c2cccc(CC3CC(=O)N(c4ccc(C)cc4)C3=O)c2)cc1 (stereo not given) | > 100 µM | > 100 µM | Active | > 100 µM | – | – | – | –
O=C(Nc1ccc(Cl)cc1)c1cccc(/C=C2\CC(=O)N(Cc3ccccc3)C2=O)c1 | > 100 µM | > 100 µM | – | > 100 µM | – | – | – | –
Cc1cccc(NC(=O)c2cccc(/C=C3\CC(=O)N(c4ccccc4)C3=O)c2)c1 | > 100 µM | > 100 µM | – | > 100 µM | – | – | – | –
Cc1ccc(N2C(=O)C/C(=C\c3cccc(C(=O)Nc4cccc(F)c4)c3)C2=O)cc1 | > 100 µM | 96.9 µM | – | > 100 µM | – | – | – | –
COc1ccc(NC(=O)c2cccc(/C=C3\CC(=O)N(c4ccccc4)C3=O)c2)cc1 | > 100 µM | > 100 µM | – | > 100 µM | Active | – | – | –
O=C(Nc1cccc(F)c1)c1cccc(/C=C2\CC(=O)N(c3ccccc3)C2=O)c1 | > 100 µM | > 100 µM | – | > 100 µM | – | – | – | –
O=C(NC1CCCCC1)c1cccc(/C=C2\CC(=O)N(c3ccccc3)C2=O)c1 | > 100 µM | > 100 µM | – | > 100 µM | Active | – | – | –
COc1ccc(NC(=O)c2cccc(/C=C3\CC(=O)N(c4ccccc4)C3=O)c2)c(C)c1 | > 100 µM | > 100 µM | – | > 100 µM | – | – | – | –
O=C(Nc1ccccc1)c1cccc(/C=C2\CC(=O)N(c3ccccc3)C2=O)c1 | > 100 µM | > 100 µM | – | > 100 µM | – | – | – | –
O=C(NCc1ccccc1)c1cccc(/C=C2\CC(=O)N(c3ccccc3)C2=O)c1 | > 100 µM | > 100 µM | – | > 100 µM | Active | – | – | –
O=C(c1cccc(/C=C2\CC(=O)N(c3ccccc3)C2=O)c1)N1CCCC1 | > 100 µM | > 100 µM | – | > 100 µM | Active | – | – | –
CCCCCN1C(=O)C/C(=C\c2cccc(C(=O)Nc3ccc(OC)cc3)c2)C1=O | > 100 µM | > 100 µM | – | > 100 µM | – | – | – | –
CCOc1ccc(NC(=O)c2cccc(/C=C3\CC(=O)N(Cc4ccccc4)C3=O)c2)cc1 | > 100 µM | 73.2 µM | – | 41.7 µM | – | – | – | –
O=C(Nc1ccc(F)cc1)c1cccc(/C=C2\CC(=O)N(c3ccccc3)C2=O)c1 | > 100 µM | > 100 µM | – | > 100 µM | – | – | – | –
CCCCN1C(=O)C/C(=C\c2cccc(C(=O)Nc3cccc(CC)c3)c2)C1=O | > 100 µM | 83.2 µM | – | 75.3 µM | – | – | – | –
CSc1cccc(NC(=O)c2cccc(/C=C3\CC(=O)N(c4ccccc4)C3=O)c2)c1 | > 100 µM | 74.3 µM | – | 65.2 µM | – | – | – | –

Compound | IC50 (NCM460) | IC50 (SW480) | Activity (Mus musculus) | IC50 (HCT-116) | Activity (Chorioallantoic membrane [1]) | IC50 (HUVEC [2]) | IC50 (HUVEC [3]) | Activity (Chorioallantoic membrane [4])
COc1cc(NC(=O)c2cccc(/C=C3\CC(=O)N(c4ccccc4)C3=O)c2)cc(OC)c1OC | > 100 µM | > 100 µM | – | > 100 µM | – | – | – | –
Cc1ccc(NC(=O)c2cccc(/C=C3\CC(=O)N(c4ccccc4)C3=O)c2)cc1 | > 100 µM | > 100 µM | – | > 100 µM | – | – | – | –
CCc1cccc(NC(=O)c2cccc(/C=C3\CC(=O)N(c4ccccc4)C3=O)c2)c1 | > 100 µM | 88.6 µM | – | 81.2 µM | – | – | – | –
Cc1ccc(N2C(=O)C/C(=C\c3cccc(C(=O)Nc4ccc(Cl)cc4)c3)C2=O)cc1 | > 100 µM | > 100 µM | – | > 100 µM | – | – | – | –
CCN(CC)CCNC(=O)c1c(C)[nH]c(/C=C2\C(=O)Nc3ccc(F)cc32)c1C [SUNITINIB] | – | – | – | – | – | 3.63 µM | 6.46 µM | Active
CCCCNC(=O)c1cccc(/C=C2\CC(=O)N(Cc3ccccc3)C2=O)c1 | > 100 µM | > 100 µM | – | 95 µM | – | – | – | –
O=C(c1cccc(/C=C2\CC(=O)N(c3ccccc3)C2=O)c1)N1CCOCC1 | > 100 µM | > 100 µM | – | > 100 µM | Active | – | – | –
CCc1cccc(NC(=O)c2cccc(/C=C3\CC(=O)N(Cc4ccccc4)C3=O)c2)c1 | > 100 µM | 91.5 µM | – | 80.6 µM | – | – | – | –
O=C(Nc1ccc(OC(F)F)cc1)c1cccc(/C=C2\CC(=O)N(c3ccccc3)C2=O)c1 | > 100 µM | > 100 µM | – | > 100 µM | – | – | – | –
Cc1ccc(NC(=O)c2cccc(/C=C3\CC(=O)N(c4ccccc4)C3=O)c2)cc1C | > 100 µM | > 100 µM | – | > 100 µM | – | – | – | –
CCOc1ccc(NC(=O)c2cccc(/C=C3\CC(=O)N(c4ccccc4)C3=O)c2)cc1 | > 100 µM | 91.5 µM | – | 84.8 µM | – | – | – | –
CCc1cccc(NC(=O)c2cccc(/C=C3\CC(=O)N(c4ccc(C)cc4)C3=O)c2)c1 | > 100 µM | 65.3 µM | – | 41.5 µM | – | – | – | –
COc1ccc(OC)c(NC(=O)c2cccc(/C=C3\CC(=O)N(c4ccccc4)C3=O)c2)c1 | > 100 µM | > 100 µM | – | > 100 µM | – | – | – | –
CCc1ccc(NC(=O)c2cccc(/C=C3\CC(=O)N(c4ccccc4)C3=O)c2)cc1 | > 100 µM | > 100 µM | – | > 100 µM | – | – | – | –
O=C(Nc1ccc(Cl)cc1)c1cccc(/C=C2\CC(=O)N(c3ccccc3)C2=O)c1 | > 100 µM | > 100 µM | – | > 100 µM | Active | – | – | –
